{"source": "ChEMBL document CHEMBL3407478", "about": "“Development of a series of aryl pyrimidine kynurenine monooxygenase inhibitors as potential therapeutic agents for the treatment of Huntington's disease” (J Med Chem, 2015)", "key": {"[1]": {"target": "Kynurenine 3-monooxygenase (Homo sapiens, UniProt O15229)", "sequence (O15229 whole entry)": "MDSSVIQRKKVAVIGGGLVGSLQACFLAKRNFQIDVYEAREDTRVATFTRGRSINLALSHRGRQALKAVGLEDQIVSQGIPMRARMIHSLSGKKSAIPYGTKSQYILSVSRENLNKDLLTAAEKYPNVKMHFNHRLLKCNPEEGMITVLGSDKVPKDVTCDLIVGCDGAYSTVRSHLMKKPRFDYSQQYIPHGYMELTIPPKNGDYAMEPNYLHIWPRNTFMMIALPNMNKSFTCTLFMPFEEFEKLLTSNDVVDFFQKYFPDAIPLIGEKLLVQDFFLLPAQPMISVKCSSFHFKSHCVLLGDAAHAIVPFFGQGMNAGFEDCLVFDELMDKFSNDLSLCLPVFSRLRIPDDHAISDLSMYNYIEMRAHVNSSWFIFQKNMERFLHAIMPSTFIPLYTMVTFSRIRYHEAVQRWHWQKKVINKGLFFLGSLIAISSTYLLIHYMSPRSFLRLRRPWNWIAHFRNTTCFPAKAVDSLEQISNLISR", "assay": "Inhibition of human KMO transfected in CHO cells assessed as conversion of kynurenine to 3-hydroxykynurenine by LC-MS/MS analysis", "assay_type": "cell-based"}, "[2]": {"assay": "Lipophilicity, log P of the compound at pH 7", "assay_type": "physicochemical", "conditions": "buffer"}, "[3]": {"target": "Kynurenine 3-monooxygenase (Mus musculus, UniProt Q91WN4)", "sequence (Q91WN4 whole entry)": "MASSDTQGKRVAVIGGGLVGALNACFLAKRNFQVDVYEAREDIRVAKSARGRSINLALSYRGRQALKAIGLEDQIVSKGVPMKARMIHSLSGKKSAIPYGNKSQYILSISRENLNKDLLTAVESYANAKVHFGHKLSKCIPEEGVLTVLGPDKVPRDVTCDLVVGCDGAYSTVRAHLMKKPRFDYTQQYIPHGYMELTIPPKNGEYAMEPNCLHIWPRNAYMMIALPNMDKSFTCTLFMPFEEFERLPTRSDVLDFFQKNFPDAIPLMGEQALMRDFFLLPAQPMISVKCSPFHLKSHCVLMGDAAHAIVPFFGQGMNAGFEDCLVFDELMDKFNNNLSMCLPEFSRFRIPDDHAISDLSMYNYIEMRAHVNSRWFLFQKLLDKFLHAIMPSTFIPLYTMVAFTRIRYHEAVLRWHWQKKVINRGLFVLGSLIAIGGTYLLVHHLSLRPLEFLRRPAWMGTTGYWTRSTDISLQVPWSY", "assay": "Inhibition of mouse KMO assessed as conversion of kynurenine to 3-hydroxykynurenine by LC-MS/MS analysis", "outline": "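Mitochondrial fractions from mouse or rat liver tissue used as KMO source. Conversion of kynurenine to 3-hydroxykynurenine quantified by LC-MS/MS; IC50 averaged from triplicate tests.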"}, "[4]": {"assay": "MRT in Sprague-Dawley rat plasma at 6.2 mg equivalents/kg, iv", "assay_type": "ADME, cell-free", "outline": "(§1)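 Nonfasted male Sprague-Dawley rats (300−370 g). Single iv tail-vein dose of 6.2 mg equiv/kg (1.24 mg equiv/mL in DMSO:PEG400:water 10:40:50) or oral gavage of 12 mg equiv/kg (1.20 mg equiv/mL in 10% hydroxypropyl-β-cyclodextrin). Terminal bleeds under isoflurane (N = 3) at 0.083−24 h; heparin plasma; tissues snap-frozen.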"}, "[5]": {"assay": "Volume of distribution at steady state in Sprague-Dawley rat plasma at 6.2 mg equivalents/kg, iv", "assay_type": "ADME, cell-free", "conditions": "read-out: Vdss", "outline": "as §1"}, "[6]": {"assay": "Tmax in Sprague-Dawley rat plasma at 12 mg equivalents/kg, po", "assay_type": "ADME, cell-free", "outline": "as §1"}, "Brain [7]": {"test_system": "Brain", "assay": "Dose normalized AUC (0 to infinity) in Sprague-Dawley rat brain at 6.2 mg equivalents/kg, iv", "assay_type": "ADME, tissue-based", "conditions": "in vivo"}, "Brain [8]": {"test_system": "Brain", "assay": "Dose normalized AUC (0 to infinity) in Sprague-Dawley rat brain at 12 mg equivalents/kg, po", "assay_type": "ADME, tissue-based", "conditions": "in vivo"}, "Brain [9]": {"test_system": "Brain", "assay": "Dose normalized Cmax in Sprague-Dawley rat brain at 12 mg equivalents/kg, po", "assay_type": "ADME, tissue-based", "conditions": "in vivo"}, "[10]": {"assay": "Tmax in Sprague-Dawley rat brain at 12 mg equivalents/kg, po", "assay_type": "ADME, tissue-based", "outline": "as §1"}, "Plasma [11]": {"test_system": "Plasma", "assay": "Dose normalized AUC (0 to infinity) in Sprague-Dawley rat plasma at 10 mg equivalents/kg, po after 0.25 to 12 hrs", "assay_type": "ADME, organism-based", "conditions": "in vivo", "outline": "(§2)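 Male Sprague-Dawley rats given a single oral dose of 10 mg equiv/kg as a 2 mg equiv/mL solution in 10% hydroxypropyl-β-cyclodextrin. Plasma, liver, kidney, cortex, striatum and CSF levels were measured from 0.25 to 12 h. Brain tissue was taken from nonperfused brains. CSF AUCN covers 0–8 h because the elimination phase was undefined.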"}, "[12]": {"assay": "Half life in Sprague-Dawley rat plasma at 10 mg equivalents/kg, po after 0.25 to 12 hrs", "assay_type": "ADME, organism-based", "outline": "as §2"}, "Cerebrospinal fluid [13]": {"test_system": "Cerebrospinal fluid", "assay": "Dose normalized AUC (0 to infinity) in Sprague-Dawley rat CSF at 10 mg equivalents/kg, po after 0 to 8 hrs", "assay_type": "ADME, organism-based", "conditions": "in vivo", "outline": "as §2"}, "Cerebrospinal fluid [14]": {"test_system": "Cerebrospinal fluid", "assay": "Dose normalized Cmax in Sprague-Dawley rat CSF at 10 mg equivalents/kg, po after 0.25 to 12 hrs", "assay_type": "ADME, organism-based", "conditions": "in vivo", "outline": "as §2"}, "[15]": {"assay": "Half life in Sprague-Dawley rat cortex at 10 mg equivalents/kg, po after 0.25 to 12 hrs", "assay_type": "ADME, organism-based", "outline": "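Nonfasted male Sprague-Dawley rats; single oral dose 10 mg equiv/kg as 2 mg equiv/mL solution in 10% hydroxypropyl-β-cyclodextrin. Cortex taken from nonperfused brains, sampled 0.25 to 12 h after dosing. Drug measured by LC-MS/MS; half-life derived from concentration-time profile.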"}, "[16]": {"assay": "Tmax in Sprague-Dawley rat striatum at 10 mg equivalents/kg, po after 0.25 to 12 hrs", "assay_type": "ADME, organism-based", "outline": "(§3)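 Fed male Sprague-Dawley rats given a single oral dose of 10 mg equiv/kg as 2 mg equiv/mL in 10% hydroxypropyl-β-cyclodextrin. Plasma, CSF, kidney, liver, and cortex and striatum from nonperfused brains sampled from 0.25 to 12 h.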"}, "Kidney": {"test_system": "Kidney", "assay": "Dose normalized AUC (0 to infinity) in Sprague-Dawley rat kidney at 10 mg equivalents/kg, po after 0.25 to 12 hrs", "assay_type": "ADME, organism-based", "conditions": "in vivo", "outline": "as §2"}, "[17]": {"assay": "Tmax in Sprague-Dawley rat kidney at 10 mg equivalents/kg, po after 0.25 to 12 hrs", "assay_type": "ADME, organism-based", "outline": "as §3"}, "[18]": {"assay": "Half life in Sprague-Dawley rat liver at 10 mg equivalents/kg, po after 0.25 to 12 hrs", "assay_type": "ADME, organism-based", "outline": "as §2"}, "Plasma [19]": {"test_system": "Plasma", "assay": "Dose normalized AUC (0 to infinity) in wild-type FVB/N mouse plasma at 5 mg equivalents/kg, iv by LC-MS/MS analysis", "assay_type": "ADME, organism-based", "conditions": "in vivo", "outline": "(§4)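 Male mice given a single 5 mg equiv/kg iv bolus: FVB wild type, Bcrp(−/−), Mdr1a/b(−/−) and Mdr1a/b(−/−)/Bcrp(−/−). Brain and plasma concentration–time profiles were used to derive dose-normalized AUC (0–infinity).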"}, "Plasma [20]": {"test_system": "Plasma", "assay": "Dose normalized AUC (0 to infinity) in BCRP knock out FVB/N mouse plasma at 5 mg equivalents/kg, iv by LC-MS/MS analysis", "assay_type": "ADME, organism-based", "conditions": "in vivo", "outline": "as §4"}, "Brain [21]": {"test_system": "Brain", "assay": "Dose normalized AUC (0 to infinity) in BCRP knock out FVB/N mouse brain at 5 mg equivalents/kg, iv by LC-MS/MS analysis", "assay_type": "ADME, organism-based", "conditions": "in vivo", "outline": "as §4"}, "Plasma [22]": {"test_system": "Plasma", "assay": "Dose normalized AUC (0 to infinity) in MDR1a knock out FVB/N mouse plasma at 5 mg equivalents/kg, iv by LC-MS/MS analysis", "assay_type": "ADME, organism-based", "conditions": "in vivo", "outline": "as §4"}, "Brain [23]": {"test_system": "Brain", "assay": "Dose normalized AUC (0 to infinity) in MDR1a knock out FVB/N mouse brain at 5 mg equivalents/kg, iv by LC-MS/MS analysis", "assay_type": "ADME, organism-based", "conditions": "in vivo", "outline": "as §4"}, "Brain [24]": {"test_system": "Brain", "assay": "Dose normalized AUC (0 to infinity) in BCRP and MDR1a knock out FVB/N mouse brain at 5 mg equivalents/kg, iv by LC-MS/MS analysis", "assay_type": "ADME, organism-based", "conditions": "in vivo", "outline": "as §4"}, "Rattus norvegicus [25]": {"test_system": "Rattus norvegicus", "assay": "Inhibition of KMO in Sprague-Dawley rat plasma assessed as time duration for elevation in kynurenic acid plasma level at 10 mg/kg, po by […] analysis", "assay_type": "functional", "outline": "(§5)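 Sprague-Dawley rats given a single 10 mg/kg oral dose. KYN, 3-HK, KYNA and AA were quantified in plasma by LC-MS/MS at multiple time points.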"}, "Rattus norvegicus [26]": {"test_system": "Rattus norvegicus", "assay": "Inhibition of KMO in Sprague-Dawley rat plasma assessed as time duration for elevation in anthranilic acid plasma level at 10 mg/kg, po by […] analysis", "assay_type": "functional", "outline": "as §5"}, "Rattus norvegicus [27]": {"test_system": "Rattus norvegicus", "assay": "Inhibition of KMO in Sprague-Dawley rat brain assessed as time duration for elevation in kynurenine plasma level at 10 mg/kg, po by […] analysis", "assay_type": "functional"}, "Rattus norvegicus [28]": {"test_system": "Rattus norvegicus", "assay": "Inhibition of KMO in Sprague-Dawley rat brain assessed as time duration for elevation in kynurenic acid plasma level at 10 mg/kg, po by […] analysis", "assay_type": "functional"}, "Rattus norvegicus [29]": {"test_system": "Rattus norvegicus", "assay": "Inhibition of KMO in Sprague-Dawley rat striatum brain microdialysate assessed as time duration for elevation in anthranilic acid level at 10 mg/kg, po by […] analysis", "assay_type": "functional", "outline": "(§6)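 Freely moving Sprague-Dawley rats given 10 mg/kg po, with a microdialysis probe implanted in the striatum. Dialysate was sampled over 0–240 min for free compound and for KYN, KYNA, AA and 3-HK, quantified by LC-MS/MS. Metabolite changes were compared with t = 0 min by 2-way ANOVA.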"}, "Rattus norvegicus [30]": {"test_system": "Rattus norvegicus", "assay": "Inhibition of KMO in Sprague-Dawley rat striatum brain microdialysate assessed as time duration for elevation in kynurenic acid level at 10 mg/kg, po by […] analysis", "assay_type": "functional", "outline": "as §6"}, "Rattus norvegicus [31]": {"test_system": "Rattus norvegicus", "assay": "Inhibition of KMO in po dosed Sprague-Dawley rat plasma assessed as elevation in kynurenic acid plasma level by […] analysis", "assay_type": "functional, organism-based"}}, "note": "pIC50: −log10 of the molar value."}
{"compound": "O=C(O)c1cc(-c2ccc(OC3CC3)c(Cl)c2)ncn1", "values": [{"measurement": "pIC50", "setting": "[1]", "value": 8.10}, {"measurement": "logD", "setting": "[2]", "value": 0.9}, {"measurement": "pIC50", "setting": "[3]", "value": 8.29}, {"measurement": "MRT", "setting": "[4]", "value": 1.1, "unit": "h"}, {"measurement": "Vd", "setting": "[5]", "value": 0.32, "unit": "L/kg"}, {"measurement": "Tmax", "setting": "[6]", "value": 1, "unit": "h"}, {"measurement": "AUC/dose", "setting": "Brain [7]", "value": 0.23, "unit": "µM·kg·h/mg"}, {"measurement": "AUC/dose", "setting": "Brain [8]", "value": 0.12, "unit": "µM·kg·h/mg"}, {"measurement": "Cmax/dose", "setting": "Brain [9]", "value": 0.035, "unit": "µM·kg/mg"}, {"measurement": "Tmax", "setting": "[10]", "value": 1, "unit": "h"}, {"measurement": "AUC/dose", "setting": "Plasma [11]", "value": 5.3, "unit": "µM·kg·h/mg"}, {"measurement": "half-life", "setting": "[12]", "value": 1.7, "unit": "h"}, {"measurement": "AUC/dose", "setting": "Cerebrospinal fluid [13]", "value": 0.014, "unit": "µM·kg·h/mg"}, {"measurement": "Cmax/dose", "setting": "Cerebrospinal fluid [14]", "value": 0.011, "unit": "µM·kg/mg"}, {"measurement": "half-life", "setting": "[15]", "value": 1.9, "unit": "h"}, {"measurement": "Tmax", "setting": "[16]", "value": 0.5, "unit": "h"}, {"measurement": "AUC/dose", "setting": "Kidney", "value": 70, "unit": "µM·kg·h/mg"}, {"measurement": "Tmax", "setting": "[17]", "value": 0.5, "unit": "h"}, {"measurement": "half-life", "setting": "[18]", "value": 2.5, "unit": "h"}, {"measurement": "AUC/dose", "setting": "Plasma [19]", "value": 3.1, "unit": "µM·kg·h/mg"}, {"measurement": "AUC/dose", "setting": "Plasma [20]", "value": 3.6, "unit": "µM·kg·h/mg"}, {"measurement": "AUC/dose", "setting": "Brain [21]", "value": 0.17, "unit": "µM·kg·h/mg"}, {"measurement": "AUC/dose", "setting": "Plasma [22]", "value": 2.6, "unit": "µM·kg·h/mg"}, {"measurement": "AUC/dose", "setting": "Brain [23]", "value": 0.073, "unit": "µM·kg·h/mg"}, {"measurement": "AUC/dose", "setting": "Brain [24]", "value": 0.23, "unit": "µM·kg·h/mg"}, {"measurement": "Time", "setting": "Rattus norvegicus [25]", "value": 8, "unit": "h"}, {"measurement": "Time", "setting": "Rattus norvegicus [26]", "value": 8, "unit": "h"}, {"measurement": "Time", "setting": "Rattus norvegicus [27]", "value": ">=4 hr"}, {"measurement": "Time", "setting": "Rattus norvegicus [28]", "value": ">=4 hr"}, {"measurement": "Time", "setting": "Rattus norvegicus [29]", "value": 40, "unit": "min"}, {"measurement": "Time", "setting": "Rattus norvegicus [30]", "value": 60, "unit": "min"}, {"measurement": "inhibition", "setting": "Rattus norvegicus [31]", "value": "Dose-dependent effect"}]}
